ChEMBL document CHEMBL3525903 (Drug Metab Dispos, 2013)

Tests used:
[1] = tested on: P-glycoprotein; test: Permeability assessed as human P-glycoprotein-mediated transport across apical to basolateral side expressed in pig LLC-PK1 cells by Transwell experiment/liquid scintillation counting; format: ADME, cell-based
[2] = molecular target: T1, Organic anion transporter 3 (Homo sapiens, UniProt Q8TCC7); test: Inhibition of OAT3 (unknown origin) expressed in HEK293 cells assessed as reduction of [3H]E-sul substrate uptake at 100 uM by liquid scintillation counting; format: ADME, cell-based; conditions: hek293, 100 µM
T1 sequence (Q8TCC7 whole entry): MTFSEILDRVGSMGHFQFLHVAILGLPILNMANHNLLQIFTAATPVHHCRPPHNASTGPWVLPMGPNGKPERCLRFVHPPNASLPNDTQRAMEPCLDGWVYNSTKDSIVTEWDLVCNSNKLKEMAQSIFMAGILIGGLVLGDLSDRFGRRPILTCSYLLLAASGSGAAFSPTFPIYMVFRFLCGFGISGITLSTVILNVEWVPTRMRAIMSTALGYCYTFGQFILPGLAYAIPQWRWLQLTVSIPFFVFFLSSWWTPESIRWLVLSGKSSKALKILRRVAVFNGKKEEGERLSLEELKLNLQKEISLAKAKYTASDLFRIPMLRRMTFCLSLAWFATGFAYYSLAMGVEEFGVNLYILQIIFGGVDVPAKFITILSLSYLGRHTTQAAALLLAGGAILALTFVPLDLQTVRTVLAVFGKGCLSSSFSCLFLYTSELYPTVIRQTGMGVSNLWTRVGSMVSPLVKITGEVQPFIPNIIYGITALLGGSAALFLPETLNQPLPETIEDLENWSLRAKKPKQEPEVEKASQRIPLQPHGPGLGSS
Procedure, shortened: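 HEK293 cells transiently transfected with OAT, OATP or OCT plasmid (FuGENE6; 24 h, then 24 h more with sodium butyrate), or stable OCTN1/OCTN2 lines; vector-transfected cells as control. Washed, preincubated 15–60 min at 37 °C in modified Krebs-Henseleit/25 mM HEPES buffer. Uptake of radiolabelled substrate, 100 µM inhibitor. Cells lysed in NaOH and counted by scintillation; counts normalised to medium radioactivity and Lowry protein; vector uptake subtracted.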

## CC#CCn1c(N2CCC[C@@H](N)C2)nc2c1c(=O)n(Cc1nc(C)c3ccccc3n1)c(=O)n2C [LINAGLIPTIN]
[1]
  Km: 220 µM
[2]
  inhibition (INH): 0%
